From ChEMBL document CHEMBL4622964, “Designing Dihydrofolate Reductase Inhibitors as X-ray Radiosensitizers to Reverse Radioresistance of Cervical Cancer” (ACS Med Chem Lett, 2020)
pIC50: −log10 of the molar value.

Assays:
[1] = Ratio of IC50 for cytotoxicity against human Ect1 cells assessed as reduction in cell viability by MTT assay to cytotoxicity against human Ect1 cells assessed as reduction in cell viability in presence of 4 Gy irradiation by MTT assay; assay type: cell-based; conditions: read-out: Ratio IC50
In short: (§1)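 MTT viability assay on Ect1/E6E7 normal ectocervical cells and HeLa cells, with 0 or 4 Gy X-rays. SER = IC50(0 Gy)/IC50(4 Gy) in the same line; safe index SI4 = IC50 Ect1/E6E7 + 4 Gy divided by IC50 HeLa + 4 Gy.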

[2] = Safety index, ratio of IC50 for cytotoxicity against human Ect1 cells assessed as reduction in cell viability to IC50 for antiproliferative activity against human HeLa cells assessed as reduction in cell viability incubated for 12 hrs by MTT assay; assay type: toxicity, cell-based; conditions: Ect1 cells versus HeLa cells, read-out: Ratio IC50
In short: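 Safe index SI0 from MTT assay without irradiation: IC50 in Ect1/E6E7 normal ectocervical cells divided by IC50 in HeLa cells.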

Dihydrofolate reductase = molecular target: T1, Dihydrofolate reductase (Homo sapiens, UniProt P00374); test: Inhibition of recombinant human DHFR using dihydrofolate as substrate in presence of NADPH
T1 sequence (P00374 whole entry): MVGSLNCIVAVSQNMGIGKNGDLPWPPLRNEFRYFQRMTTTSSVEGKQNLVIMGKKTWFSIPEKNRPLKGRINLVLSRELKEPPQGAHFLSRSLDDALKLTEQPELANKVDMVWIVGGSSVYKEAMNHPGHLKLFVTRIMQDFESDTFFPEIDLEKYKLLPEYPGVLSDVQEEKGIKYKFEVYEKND

HeLa [3] = test: Ratio of IC50 for antiproliferative activity against human HeLa cells assessed as reduction in cell viability incubated for 12 hrs to IC50 for antiproliferative activity against human HeLa cells assessed as reduction in cell viability preincubated for 12 hrs followed by 4 Gy irradiation and measured after 60 hrs by MTT assay; assay type: functional
In short: (§2)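 MTT viability assay in HeLa cancer cells, with the test agent alone (0 Gy) or combined with 4 Gy X-rays. IC50 values are in μM. Sensitivity enhancement ratio = IC50(0 Gy)/IC50(4 Gy).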

[4] = Cytotoxicity against human Ect1 cells assessed as reduction in cell viability by MTT assay; assay type: cell-based
In short: (§3)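 MTT viability assay in Ect1/E6E7 normal ectocervical epithelial cells, with the test agent alone (0 Gy) or combined with 4 Gy X-rays. IC50 values are in μM.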

HeLa [5] = test: Antiproliferative activity against human HeLa cells assessed as reduction in cell viability incubated for 12 hrs by MTT assay; assay type: functional, cell-based; in short: as §2
[6] = Cytotoxicity against human Ect1 cells assessed as reduction in cell viability in presence of 4 Gy irradiation by MTT assay; assay type: cell-based; conditions: light or radiation study; in short: as §3
[7] = Safety index, ratio of IC50 for cytotoxicity against human Ect1/E6E7 cells assessed as reduction in cell viability in presence of 4 Gy irradiation by MTT assay to antiproliferative activity against human HeLa cells assessed as reduction in cell viability preincubated for 12 hrs followed by 4 Gy irradiation and measured after 60 hrs by MTT assay; assay type: toxicity, cell-based; conditions: Ect1/E6E7 cells versus HeLa cells, read-out: Ratio IC50; in short: as §1
HeLa [8] = test: Antiproliferative activity against human HeLa cells assessed as reduction in cell viability preincubated for 12 hrs followed by 4 Gy irradiation and measured after 60 hrs by MTT assay; assay type: functional, cell-based; conditions: light or radiation study; in short: as §2

`Nc1nc(N)c2nc3c4cccnc4c4ncccc4c3nc2n1` showed a selectivity ratio [1] of 1.4, a selectivity ratio at 12 h [2] of 2 and a pIC50 (Dihydrofolate reductase) of 5.24. The “Ratio IC50” value (HeLa [3]) was 1.6, the pIC50 [4] was 4.70 and the pIC50 (HeLa [5]) was 5.01. The pIC50 [6] was 4.86, the selectivity ratio at 60 h [7] was 2.2 and the pIC50 (HeLa [8]) was 5.20.
Compound `CN(Cc1cnc2nc(N)nc(N)c2n1)c1ccc(C(=O)N[C@@H](CCC(=O)O)C(=O)O)cc1` [METHOTREXATE] has a pIC50 [4] of 5.54, a pIC50 (HeLa [5]) of 5.82 and a pIC50 [6] of 5.74. It also gave a pIC50 (HeLa [8]) of 6.09.
For `Nc1nc(N)c2nc(-c3ccccc3)c(-c3ccccc3)nc2n1`, the pIC50 [4] was 4.23, the pIC50 (HeLa [5]) was 4.49 and the pIC50 [6] was 4.42. It also gave a pIC50 (HeLa [8]) of 4.83.
With `Nc1nc(N)c2nc3c4ccccc4c4ccccc4c3nc2n1` the pIC50 (Dihydrofolate reductase) was < 4.30, the pIC50 [4] was < 4.10 and the pIC50 (HeLa [5]) was < 4.10. For the same compound, the pIC50 [6] was < 4.10 and the pIC50 (HeLa [8]) was < 4.10.
With `Nc1nc(N)c2nc(-c3cccs3)c(-c3cccs3)nc2n1` the selectivity ratio [1] was 2.1, the selectivity ratio at 12 h [2] was 2.5 and the pIC50 (Dihydrofolate reductase) was 5.84. For the same compound, the “Ratio IC50” value (HeLa [3]) was 2, the pIC50 [4] was 4.96 and the pIC50 (HeLa [5]) was 5.34. For the same compound, the pIC50 [6] was 5.28, the selectivity ratio at 60 h [7] was 2.3 and the pIC50 (HeLa [8]) was 5.64.
`Nc1nc(N)c2nc(-c3ccco3)c(-c3ccco3)nc2n1` gave a selectivity ratio [1] of 2, a selectivity ratio at 12 h [2] of 1.6 and a pIC50 (Dihydrofolate reductase) of 4.98. For the same compound, the “Ratio IC50” value (HeLa [3]) was 1.7, the pIC50 [4] was 4.40 and the pIC50 (HeLa [5]) was 4.61. For the same compound, the pIC50 [6] was 4.70, the selectivity ratio at 60 h [7] was 1.4 and the pIC50 (HeLa [8]) was 4.84.
